In ChEMBL document CHEMBL1799983, “Anti-inflammatory and cytotoxic neoflavonoids and benzofurans from Pterocarpus santalinus” (J Nat Prod, 2011):
In brackets after ≈: the same amount, converted by molar mass.

Columns and labels:
A549 = assay: Cytotoxicity against human A549 cells by MTT assay; type: functional, cell-based
Procedure, shortened: (§1)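 Fractions and isolates were screened against the cancer cell lines by a colorimetric MTT assay run to an established protocol, with doxorubicin as the positive control.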

[1] = Antiinflammatory activity in human neutrophils assessed as inhibition of FMLP/CB-induced superoxide anion generation at 10 ug/ml; type: functional, Neutrophil
Procedure, shortened: (§2)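 Percentage inhibition in human neutrophils, measured at 10 μg/mL test concentration and reported as mean ± SEM (n = 3–5). Significance was tested against the control value at p < 0.05, 0.01 and 0.001. LY294002 was the positive control.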

[2] = Antiinflammatory activity in human neutrophils assessed as inhibition of FMLP/CB-induced elastase release at 10 ug/ml; type: functional, Neutrophil; settings: for inhibition at 10 µg/mL: Homo sapiens, Neutrophil; procedure, shortened: as §2
HepG2 = assay: Cytotoxicity against human HepG2 cells by MTT assay; type: functional, cell-based; procedure, shortened: as §1
[3] = Antiinflammatory activity in human neutrophils assessed as inhibition of FMLP/CB-induced elastase release; type: functional, cell-based; settings: Neutrophil
Procedure, shortened: (§3)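 IC50 (concentration giving 50% inhibition) in human neutrophils, reported as mean ± SEM, n = 3–5. LY294002, a phosphatidylinositol-3-kinase inhibitor, served as the positive control for both superoxide anion generation and elastase release.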

MDA-MB-231 = assay: Cytotoxicity against human MDA-MB-231 cells by MTT assay; type: functional, cell-based; procedure, shortened: as §1
[4] = Antiinflammatory activity in human neutrophils assessed as inhibition of FMLP/CB-induced superoxide anion generation; type: functional, cell-based; settings: Neutrophil; procedure, shortened: as §3
Ca9-22 = assay: Cytotoxicity against human Ca9-22 cells by MTT assay; type: functional, cell-based; procedure, shortened: as §1
[5] = Cytotoxicity against human Hep3B cells by MTT assay; type: functional, cell-based, Hep 3B2; procedure, shortened: as §1
MCF7 = assay: Cytotoxicity against human MCF7 cells by MTT assay; type: functional, cell-based; procedure, shortened: as §1
Neutrophil = assay: Ratio of LY294002 IC50 to compound IC50 for FMLP/CB-induced elastase release in human neutrophils; type: functional
[6] = Homo sapiens, A549, read-out: IC50
[7] = Homo sapiens, Ca9-22, read-out: IC50
[8] = Homo sapiens, HepG2, read-out: IC50
[9] = Homo sapiens, MDA-MB-231, read-out: IC50
[10] = Homo sapiens, Hep3B, read-out: IC50
[11] = Homo sapiens, MCF7, read-out: IC50

IC50 [3] [µg/mL] | IC50 [4] [µg/mL] | SMILES | IC50 (A549; [6]) [µg/mL] | IC50 (Ca9-22; [7]) [µg/mL] | IC50 (HepG2; [8]) [µg/mL] | IC50 (MDA-MB-231; [9]) [µg/mL] | IC50 [5, 10] [µg/mL] | IC50 (MCF7; [11]) [µg/mL] | also measured
2.13 (≈ 6.69 µM) | – | COC1=CC(=O)C([C@@H](C)[C@@H](O)c2ccc(OC)c(O)c2)=CC1=O [PTEROLINUS E] | 6.96 (≈ 21.9 µM) | 6.96 (≈ 21.9 µM) | 6.96 (≈ 21.9 µM) | 6.96 (≈ 21.9 µM) | 6.96 (≈ 21.9 µM) | 6.96 (≈ 21.9 µM) | –
3.22 (≈ 9.75 µM) | – | C=C[C@@H](c1ccc(OC)c(O)c1)c1cc(O)c(C(=O)OC)cc1O [PTEROLINUS F] | 11.1 (≈ 33.6 µM) | 11.1 (≈ 33.6 µM) | 11.1 (≈ 33.6 µM) | 11.1 (≈ 33.6 µM) | 11.1 (≈ 33.6 µM) | 11.1 (≈ 33.6 µM) | –
– | 2.28 (≈ 7.21 µM) | COc1ccc([C@H]2Oc3cc(OC)c(OC)cc3[C@@H]2C)cc1O [PTEROLINUS C] | > 19.4 | > 19.4 | > 19.4 | > 19.4 | > 19.4 | > 19.4 | inhibition at 10 µg/mL [2]: 9.73%
1.06 (≈ 3.17 µM) | 0.29 (≈ 0.867 µM) | COC1=CC(=O)C2(C(C)C(O)c3ccc(OC)c(O)c3)OC2C1=O (stereo not drawn) [PTEROLINUS D] | – | – | 4.33 (≈ 13 µM) | 4.89 (≈ 14.6 µM) | 2.08 (≈ 6.22 µM) | 3.31 (≈ 9.9 µM) | Ratio IC50 (Neutrophil): 1.9
– | 2.1 (≈ 6.95 µM) | COc1cc(C2CCOc3cc(OC)c(O)cc32)ccc1O (stereo not drawn) [PTEROLINUS J] | > 17.1 | > 17.1 | > 17.1 | > 17.1 | > 17.1 | > 17.1 | inhibition at 10 µg/mL [2]: 16.6%

Further lines, the compound ahead of its results:

SMILES | IC50 [3] [µg/mL] | IC50 [4] [µg/mL] | IC50 (A549; [6]) [µg/mL] | IC50 (Ca9-22; [7]) [µg/mL] | IC50 (HepG2; [8]) [µg/mL] | IC50 (MDA-MB-231; [9]) [µg/mL] | IC50 [5, 10] [µg/mL] | IC50 (MCF7; [11]) [µg/mL] | also measured
C=C[C@H](C1=CC(O)(CC(C)=O)C(OC)=CC1=O)c1ccc(OC)c(O)c1 (single isomer, unassigned; epimer 2) [PTEROLINUS HB] | – | – | 3.97 (≈ 11.1 µM) | – | – | – | – | – | inhibition (INH) [1]: 34.15%; inhibition (INH) [2]: 2.84%
COc1ccc(-c2oc3cc(OC)c(O)cc3c2C)cc1O [DEHYDROMELANOXIN] | 3.69 (≈ 12.3 µM) | 0.73 (≈ 2.43 µM) | – | – | – | – | – | – | IC50 (HepG2; hepg2): Not Active; IC50 (MDA-MB-231; mda-mb-231): Not Active; IC50 (Ca9-22; ca9-22): Not Active; IC50 ([5]; hep 3b2): Not Active; IC50 (A549; a549): Not Active; IC50 (MCF7; mcf7): Not Active
COc1ccc(C(=O)c2cc(O)c(OC)cc2O)cc1O [MELANOXOIN] | 3.62 (≈ 12.5 µM) | – | – | 0.46 (≈ 1.58 µM) | – | – | – | – | –
COc1cc2oc(-c3ccc(O)cc3)c(C)c2cc1O [PTEROLINUS B] | 47.8 (≈ 177 µM) | 0.19 (≈ 0.703 µM) | 2.34 (≈ 8.66 µM) | – | – | – | – | 1.74 (≈ 6.44 µM) | –
O=c1cc(N2CCOCC2)oc2c(-c3ccccc3)cccc12 [LY-294002] | 1.99 (≈ 6.47 µM) | 1.18 (≈ 3.84 µM) | – | – | – | – | – | – | –
C=C[C@H](C1=CC(=O)C(OC)=CC1=O)c1ccc(OC)c(O)c1 | 1.44 (≈ 4.8 µM) | 0.47 (≈ 1.57 µM) | – | – | – | 3.34 (≈ 11.1 µM) | 2.39 (≈ 7.96 µM) | – | –
COc1ccc(-c2cc(=O)oc3cc(OC)c(O)cc23)cc1O [MELANNEIN] | – | 3.18 (≈ 10.1 µM) | > 17.1 | > 17.1 | > 17.1 | > 17.1 | > 17.1 | > 17.1 | inhibition at 10 µg/mL [2]: -1.53%
COc1ccc([C@H]2Oc3cc(OC)c(O)cc3[C@@H]2C)cc1O [MELANOXIN] | – | 0.69 (≈ 2.28 µM) | 7.7 (≈ 25.5 µM) | 7.7 (≈ 25.5 µM) | 7.7 (≈ 25.5 µM) | 7.7 (≈ 25.5 µM) | 7.7 (≈ 25.5 µM) | 7.7 (≈ 25.5 µM) | inhibition at 10 µg/mL [2]: 33.3%
COc1ccc(-c2c(C)oc3cc(OC)c(O)cc23)cc1O [PTEROLINUS A] | 2.54 (≈ 8.46 µM) | 0.33 (≈ 1.1 µM) | – | – | – | – | – | – | IC50 (HepG2; hepg2): Not Active; IC50 (MDA-MB-231; mda-mb-231): Not Active; IC50 (Ca9-22; ca9-22): Not Active; IC50 ([5]; hep 3b2): Not Active; IC50 (A549; a549): Not Active; IC50 (MCF7; mcf7): Not Active
C=C[C@H](C1=CC(O)(CC(C)=O)C(OC)=CC1=O)c1ccc(OC)c(O)c1 (single isomer, unassigned) [PTEROLINUS HB] | – | – | – | – | 3.65 (≈ 10.2 µM) | 2.85 (≈ 7.95 µM) | – | – | inhibition at 10 µg/mL ([1]; Homo sapiens, Neutrophil): 29.4%; inhibition (INH) [2]: 19.53%
